Measured values taken from ChEMBL document CHEMBL1139326, “The design, synthesis, and antiviral activity of 4'-azidocytidine analogues against hepatitis C virus replication: the discovery of 4'-azidoarabinocytidine” (J Med Chem, 2009).

What was measured:
[1] = Antiproliferative activity against human 2209-23 cells by [3H]thymidine incorporation scintillation proximity assay; format: functional, cell-based
Outline: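 Cell proliferation was read as uptake of tritiated thymidine into cellular DNA, quantified by scintillation proximity, and reported as an IC50. It served to flag possible loss of selectivity against human polymerases.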

Hepatitis C virus = assay: Antiviral activity against Hepatitis C virus infected human 2209-23 cells by genotype 1b replicon assay; format: functional, organism-based, Hepacivirus hominis
[2] = Cytotoxicity against human 2209-23 cells by WST1 cell ciability assay; format: cell-based

Row | IC50 (Hepatitis C virus) | SMILES | IC50 [1] | CC50 [2]
1 | > 100 µM | [N-]=[N+]=N[C@@]1(CO)C[C@@H](O)[C@H](n2ccc(N)nc2=O)O1 |  | 
2 | > 100 µM | C[C@]1(O)[C@H](n2ccc(N)nc2=O)O[C@@](CO)(N=[N+]=[N-])[C@H]1O |  | 
3 | 0.02 µM | Nc1ccn([C@@H]2O[C@H](CO)[C@@H](O)[C@@H]2O)c(=O)n1 [CYTARABINE] | 0.029 µM | < 100 µM
4 |  | [N-]=[N+]=N[C@]1(CO)O[C@@H](n2ccc(N)nc2=O)[C@H](O)[C@@H]1O [4'-AZIDOCYTIDINE] | > 100 µM | 
5 | > 100 µM | C[C@@]1(O)[C@H](n2ccc(N)nc2=O)O[C@@](CO)(N=[N+]=[N-])[C@H]1O |  | 

Row | SMILES | IC50 (Hepatitis C virus) | IC50 [1] | CC50 [2]
6 | [N-]=[N+]=N[C@]1(CO)O[C@@H](n2ccc(N)nc2=O)[C@@H](O)[C@@H]1O | 0.171 µM | > 100 µM | 
7 | [N-]=[N+]=N[C@]1(CO)O[C@@H](n2ccc(N)nc2=O)[C@H](O)[C@H]1O | 27.8 µM |  | 
